# Measured values: ChEMBL document CHEMBL1152689, “Synthesis, tautomerism, and antimicrobial, anti-HCV, anti-SSPE, antioxidant, and antitumor activities of arylazobenzosuberones” (Bioorg Med Chem, 2009)
# Activity calls are given as the source filed them. The rule behind the calls is not given here.
# Tests used:
# Aspergillus fumigatus [1] = test: Antimicrobial activity against Aspergillus fumigatus by agar diffusion method; format: functional
# Outline: (§1)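 Agar diffusion on plates against bacteria and fungi. MIC taken as the lowest concentration giving no visible growth on the plate.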
# Aspergillus fumigatus [2] = test: Antimicrobial activity against Aspergillus fumigatus at 1.25 ug/mL by agar diffusion method; format: functional; details: read-out: IZ
# [3] = Antioxidant activity assessed as inhibition of peroxynitrite-mediated 3-nitrotyrosine formation by HPLC; format: functional
# Outline: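 Tyrosine and peroxynitrite, each 100 µM, reacted with compound at 0–300 µM in 100 mM phosphate buffer pH 7.4 at 37 °C for 15 min. Peroxynitrite made from acidified H2O2 plus KNO2, quenched with NaOH, and kept on ice no longer than 30 min before use.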
# Staphylococcus aureus [4] = test: Antimicrobial activity against Staphylococcus aureus at 1.25 ug/mL by agar diffusion method; format: functional; details: read-out: IZ
# [5] = molecular target: T1, DNA topoisomerase 1 (Homo sapiens) (UniProt P11387); test: Inhibition of topoisomerase 1 relative to etoposide
# T1 sequence (whole entry): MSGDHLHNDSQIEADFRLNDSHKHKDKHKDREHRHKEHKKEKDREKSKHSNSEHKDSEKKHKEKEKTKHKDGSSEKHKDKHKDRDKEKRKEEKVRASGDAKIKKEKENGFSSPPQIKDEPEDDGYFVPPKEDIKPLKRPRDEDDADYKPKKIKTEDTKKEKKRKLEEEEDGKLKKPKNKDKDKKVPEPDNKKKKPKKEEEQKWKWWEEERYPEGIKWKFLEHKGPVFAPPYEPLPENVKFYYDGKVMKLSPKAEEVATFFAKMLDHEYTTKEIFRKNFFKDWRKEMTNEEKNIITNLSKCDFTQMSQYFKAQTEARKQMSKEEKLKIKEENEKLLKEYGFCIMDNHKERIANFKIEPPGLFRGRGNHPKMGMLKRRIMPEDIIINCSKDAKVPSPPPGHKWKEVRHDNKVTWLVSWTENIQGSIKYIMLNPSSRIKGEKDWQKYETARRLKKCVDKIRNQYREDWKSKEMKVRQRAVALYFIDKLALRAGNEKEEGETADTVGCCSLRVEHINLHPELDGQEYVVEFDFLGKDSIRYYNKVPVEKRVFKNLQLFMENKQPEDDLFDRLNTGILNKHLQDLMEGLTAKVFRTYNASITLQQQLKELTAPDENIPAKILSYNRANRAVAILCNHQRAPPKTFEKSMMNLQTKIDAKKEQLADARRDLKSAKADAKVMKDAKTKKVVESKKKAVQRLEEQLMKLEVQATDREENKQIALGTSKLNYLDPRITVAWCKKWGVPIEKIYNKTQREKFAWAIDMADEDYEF
# Escherichia coli [6] = test: Antimicrobial activity against Escherichia coli at 2.5 ug/mL by agar diffusion method; format: functional; details: read-out: IZ
# Pseudomonas aeruginosa [7] = test: Antimicrobial activity against Pseudomonas aeruginosa at 1.25 ug/mL by agar diffusion method; format: functional; details: read-out: IZ
# [8] = system: Radical scavenging activity; test: Antioxidant activity assessed as DPPH free radical scavenging activity by measuring reduction in DPPH absorbance by ELISA relative to untreated control; format: functional; parameters: concentration or dose not given beside the values
# Outline: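 Test compounds dissolved in DMSO, ascorbic acid standard in water, both serially diluted. 10 µl sample added to 90 µl of 100 µM DPPH in methanol and kept in the dark at 37 °C for 30 min. Absorbance read at 515 nm. Blank is DMSO plus DPPH. % reduction = (A_B − A_A)/A_B × 100. Run in triplicate.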
# [9] = molecular target: DNA topoisomerase 2-alpha (Mus musculus) (UniProt Q01320); test: Inhibition of topoisomerase 2 from mouse P388 cells assessed as relaxation of pBR322 DNA by agarose gel electrophoresis relative to etoposide; format: cell-based
# Outline: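 Topoisomerase II purified from P388 cells. One unit relaxes 0.125 µg supercoiled pBR322 DNA, incubated with or without inhibitor at 30 °C for 1 h in 50 mM Tris-HCl pH 8.0, 100 mM KCl, 10 mM MgCl2, 0.5 mM DTT, 1 mM ATP and 30 µg/ml BSA. Products run on 0.7% agarose in TBE, stained with ethidium bromide and imaged under UV.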
# Staphylococcus aureus [10] = test: Antimicrobial activity against Staphylococcus aureus by agar diffusion method; format: functional; outline: as §1
# Escherichia coli [11] = test: Antimicrobial activity against Escherichia coli at 5 ug/mL by agar diffusion method; format: functional; details: read-out: IZ
# Pseudomonas aeruginosa [12] = test: Antimicrobial activity against Pseudomonas aeruginosa at 2.5 ug/mL by agar diffusion method; format: functional; details: read-out: IZ
# Bacillus subtilis [13] = test: Antimicrobial activity against Bacillus subtilis at 5 ug/mL by agar diffusion method; format: functional; details: read-out: IZ
# Penicillium italicum [14] = test: Antimicrobial activity against Penicillium italicum at 2.5 ug/mL by agar diffusion method; format: functional; details: read-out: IZ
# Aspergillus fumigatus [15] = test: Antimicrobial activity against Aspergillus fumigatus at 5 ug/mL by agar diffusion method; format: functional; details: read-out: IZ
# Penicillium italicum [16] = test: Antimicrobial activity against Penicillium italicum at 5 ug/mL by agar diffusion method; format: functional; details: read-out: IZ
# [17] = system: Syncephalastrum racemosum; test: Antimicrobial activity against Syncephalastrum racemosum at 1.25 ug/mL by agar diffusion method; format: functional; details: read-out: IZ
# MC-38 = test: Antitumor activity against mouse Colon 38 cells implanted in iv dosed C57BL/6 mouse administered as single dose; format: functional, organism-based
# Outline: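 Female C57BL/6 mice, 6 weeks old, given about 30 mg Colon 38 tumor tissue s.c. in the flank. Randomized into groups of n = 5 when tumors reached about 300 mm3 (day 1). Compound in 5% glucose given as a single iv tail-vein dose on day 1; controls received 5% glucose. Tumor volume = (length × width²)/2 and body weight tracked.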
# [18] = system: Syncephalastrum racemosum; test: Antimicrobial activity against Syncephalastrum racemosum at 5 ug/mL by agar diffusion method; format: functional; details: read-out: IZ
# Candida albicans [19] = test: Antimicrobial activity against Candida albicans by agar diffusion method; format: functional; outline: as §1
# [20] = system: Syncephalastrum racemosum; test: Antimicrobial activity against Syncephalastrum racemosum by agar diffusion method; format: functional; outline: as §1
# Candida albicans [21] = test: Antimicrobial activity against Candida albicans at 5 ug/mL by agar diffusion method; format: functional; details: read-out: IZ
# Bacillus subtilis [22] = test: Antimicrobial activity against Bacillus subtilis at 1.25 ug/mL by agar diffusion method; format: functional; details: read-out: IZ
# Staphylococcus aureus [23] = test: Antimicrobial activity against Staphylococcus aureus at 5 ug/mL by agar diffusion method; format: functional; details: read-out: IZ
# Staphylococcus aureus [24] = test: Antimicrobial activity against Staphylococcus aureus at 2.5 ug/mL by agar diffusion method; format: functional; details: read-out: IZ
# Penicillium italicum [25] = test: Antimicrobial activity against Penicillium italicum at 1.25 ug/mL by agar diffusion method; format: functional; details: read-out: IZ
# Aspergillus fumigatus [26] = test: Antimicrobial activity against Aspergillus fumigatus at 2.5 ug/mL by agar diffusion method; format: functional; details: read-out: IZ
# Bacillus subtilis [27] = test: Antimicrobial activity against Bacillus subtilis by agar diffusion method; format: functional; outline: as §1
# Bacillus subtilis [28] = test: Antimicrobial activity against Bacillus subtilis at 2.5 ug/mL by agar diffusion method; format: functional; details: read-out: IZ
# Measles morbillivirus = test: Antiviral activity against Measles virus infected in intracranially dosed hamster assessed as inhibition of subacute sclerosing panencephalitis; format: functional
# Outline: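 Hamsters under ether anesthesia injected intracranially, into the subarachnoid space at 2 mm depth, at 5, 10 and 20 mg/kg/day for 10 days. Four animals per group sacrificed on days 1–20. Brains homogenized in PBS and centrifuged, supernatant deproteinized with ethanol, then MIC in brain tissue determined by HPLC and bioassay.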
# Candida albicans [29] = test: Antimicrobial activity against Candida albicans at 1.25 ug/mL by agar diffusion method; format: functional; details: read-out: IZ
# Candida albicans [30] = test: Antimicrobial activity against Candida albicans at 2.5 ug/mL by agar diffusion method; format: functional; details: read-out: IZ
# Pseudomonas aeruginosa [31] = test: Antimicrobial activity against Pseudomonas aeruginosa at 5 ug/mL by agar diffusion method; format: functional; details: read-out: IZ
# Escherichia coli [32] = test: Antimicrobial activity against Escherichia coli at 1.25 ug/mL by agar diffusion method; format: functional; details: read-out: IZ
# [33] = system: Syncephalastrum racemosum; test: Antimicrobial activity against Syncephalastrum racemosum at 2.5 ug/mL by agar diffusion method; format: functional; details: read-out: IZ
# Hepatitis C virus = test: Antiviral activity against HCV by cell based replicon assay; format: functional, Hepacivirus hominis
# Outline: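 HCV replicon cells plated at 1×10^4 per well. Next day incubated at 37 °C with serially diluted compound in DMEM with 2% FBS and 0.5% DMSO. HCV RNA copy number measured by quantitative RT-PCR on total cellular RNA. Each point is the average of five replicates. Cytotoxicity measured by MTS in parallel.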
# Penicillium italicum [34] = test: Antimicrobial activity against Penicillium italicum by agar diffusion method; format: functional; outline: as §1
# Sequence of DNA topoisomerase 2-alpha (Mus musculus) (Q01320 whole entry): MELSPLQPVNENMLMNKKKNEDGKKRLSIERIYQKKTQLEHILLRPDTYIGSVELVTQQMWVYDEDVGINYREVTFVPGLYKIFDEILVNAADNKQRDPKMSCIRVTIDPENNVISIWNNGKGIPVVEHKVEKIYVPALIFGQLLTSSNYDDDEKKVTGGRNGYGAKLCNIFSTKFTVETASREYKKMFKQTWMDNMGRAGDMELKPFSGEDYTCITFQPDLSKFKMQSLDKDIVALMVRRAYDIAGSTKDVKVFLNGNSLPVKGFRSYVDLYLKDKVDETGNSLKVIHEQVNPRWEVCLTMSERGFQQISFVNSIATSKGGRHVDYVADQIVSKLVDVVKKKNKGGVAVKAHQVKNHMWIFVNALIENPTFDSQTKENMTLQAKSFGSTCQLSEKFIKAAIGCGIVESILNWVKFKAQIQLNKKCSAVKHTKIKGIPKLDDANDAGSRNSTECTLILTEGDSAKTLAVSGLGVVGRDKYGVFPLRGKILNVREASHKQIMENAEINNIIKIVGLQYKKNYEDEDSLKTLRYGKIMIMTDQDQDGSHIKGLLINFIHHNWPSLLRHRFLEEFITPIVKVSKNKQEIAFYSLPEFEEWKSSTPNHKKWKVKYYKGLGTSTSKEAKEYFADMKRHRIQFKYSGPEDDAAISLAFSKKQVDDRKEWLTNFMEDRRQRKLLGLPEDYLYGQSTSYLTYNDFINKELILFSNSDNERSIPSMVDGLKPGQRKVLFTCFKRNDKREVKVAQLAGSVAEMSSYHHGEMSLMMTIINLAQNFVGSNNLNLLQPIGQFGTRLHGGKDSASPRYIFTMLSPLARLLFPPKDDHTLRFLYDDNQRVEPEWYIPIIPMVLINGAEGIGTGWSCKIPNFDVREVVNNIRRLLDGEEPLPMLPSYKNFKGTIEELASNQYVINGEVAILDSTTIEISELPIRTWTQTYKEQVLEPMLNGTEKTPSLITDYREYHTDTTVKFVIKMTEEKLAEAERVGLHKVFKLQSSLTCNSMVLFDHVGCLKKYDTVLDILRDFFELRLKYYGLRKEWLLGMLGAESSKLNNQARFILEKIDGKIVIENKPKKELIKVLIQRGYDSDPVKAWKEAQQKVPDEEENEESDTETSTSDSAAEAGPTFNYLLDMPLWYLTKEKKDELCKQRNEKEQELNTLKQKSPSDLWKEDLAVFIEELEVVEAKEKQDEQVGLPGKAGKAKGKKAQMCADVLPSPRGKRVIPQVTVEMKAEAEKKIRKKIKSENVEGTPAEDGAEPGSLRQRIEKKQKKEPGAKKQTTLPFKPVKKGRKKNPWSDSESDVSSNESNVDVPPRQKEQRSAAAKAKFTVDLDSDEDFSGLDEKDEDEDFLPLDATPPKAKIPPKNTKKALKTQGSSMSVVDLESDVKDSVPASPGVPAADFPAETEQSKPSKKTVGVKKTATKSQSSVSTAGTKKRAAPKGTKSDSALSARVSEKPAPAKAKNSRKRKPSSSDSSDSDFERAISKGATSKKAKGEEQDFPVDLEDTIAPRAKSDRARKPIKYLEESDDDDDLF
structure (smiles),measurement,setting,value
Cc1ccc(N/N=C2\CCCc3ccccc3C2=O)cc1,MIC,Aspergillus fumigatus [1],0.313 µg/mL
same,zone of inhibition at 1.25 µg/mL,Aspergillus fumigatus [2],9 mm
same,IC50,[3],56.3 µM
same,zone of inhibition at 1.25 µg/mL,Staphylococcus aureus [4],5 mm
same,Ratio,[5],4.2
same,zone of inhibition at 2.5 µg/mL,Escherichia coli [6],0 mm
same,zone of inhibition at 1.25 µg/mL,Pseudomonas aeruginosa [7],0 mm
same,Activity,[8],80.1%
same,Ratio,[9],4.27
same,MIC,Staphylococcus aureus [10],0.625 µg/mL
same,zone of inhibition at 5 µg/mL,Escherichia coli [11],7 mm
same,zone of inhibition at 2.5 µg/mL,Pseudomonas aeruginosa [12],0 mm
same,zone of inhibition at 5 µg/mL,Bacillus subtilis [13],16 mm
same,zone of inhibition at 2.5 µg/mL,Penicillium italicum [14],0 mm
same,zone of inhibition at 5 µg/mL,Aspergillus fumigatus [15],22 mm
same,zone of inhibition at 5 µg/mL,Penicillium italicum [16],0 mm
same,zone of inhibition at 1.25 µg/mL,[17],7 mm
same,Activity,MC-38,Active
same,zone of inhibition at 5 µg/mL,[18],18 mm
same,MIC,Candida albicans [19],1.25 µg/mL
same,MIC,[20],0.625 µg/mL
same,zone of inhibition at 5 µg/mL,Candida albicans [21],14 mm
same,zone of inhibition at 1.25 µg/mL,Bacillus subtilis [22],4 mm
same,zone of inhibition at 5 µg/mL,Staphylococcus aureus [23],12 mm
same,zone of inhibition at 2.5 µg/mL,Staphylococcus aureus [24],8 mm
same,zone of inhibition at 1.25 µg/mL,Penicillium italicum [25],0 mm
same,zone of inhibition at 2.5 µg/mL,Aspergillus fumigatus [26],13 mm
same,MIC,Bacillus subtilis [27],0.625 µg/mL
same,zone of inhibition at 2.5 µg/mL,Bacillus subtilis [28],6 mm
same,MIC,Measles morbillivirus,7.06 µg/mL
same,zone of inhibition at 1.25 µg/mL,Candida albicans [29],2 mm
same,zone of inhibition at 2.5 µg/mL,Candida albicans [30],6 mm
same,zone of inhibition at 5 µg/mL,Pseudomonas aeruginosa [31],0 mm
same,zone of inhibition at 1.25 µg/mL,Escherichia coli [32],0 mm
same,zone of inhibition at 2.5 µg/mL,[33],12 mm
same,MIC,Hepatitis C virus,1.14 µg/mL
CC(=O)c1ccc(N/N=C2\CCCc3ccccc3C2=O)cc1,MIC,Aspergillus fumigatus [1],0.625 µg/mL
same,zone of inhibition at 1.25 µg/mL,Aspergillus fumigatus [2],6 mm
same,IC50,[3],56.1 µM
same,zone of inhibition at 1.25 µg/mL,Staphylococcus aureus [4],5 mm
same,Ratio,[5],4.3
same,zone of inhibition at 2.5 µg/mL,Escherichia coli [6],0 mm
same,zone of inhibition at 1.25 µg/mL,Pseudomonas aeruginosa [7],0 mm
same,Activity,[8],81%
same,MIC,Penicillium italicum [34],1.25 µg/mL
same,Ratio,[9],4.33
same,MIC,Staphylococcus aureus [10],0.625 µg/mL
same,zone of inhibition at 5 µg/mL,Escherichia coli [11],12 mm
same,zone of inhibition at 2.5 µg/mL,Pseudomonas aeruginosa [12],0 mm
same,zone of inhibition at 5 µg/mL,Bacillus subtilis [13],16 mm
same,zone of inhibition at 2.5 µg/mL,Penicillium italicum [14],6 mm
same,zone of inhibition at 5 µg/mL,Aspergillus fumigatus [15],20 mm
same,zone of inhibition at 5 µg/mL,Penicillium italicum [16],17 mm
same,zone of inhibition at 1.25 µg/mL,[17],6 mm
same,Activity,MC-38,Active
same,zone of inhibition at 5 µg/mL,[18],16 mm
same,MIC,Candida albicans [19],1.25 µg/mL
same,MIC,[20],0.313 µg/mL
same,zone of inhibition at 5 µg/mL,Candida albicans [21],10 mm
same,zone of inhibition at 1.25 µg/mL,Bacillus subtilis [22],7 mm
same,zone of inhibition at 5 µg/mL,Staphylococcus aureus [23],15 mm
same,zone of inhibition at 2.5 µg/mL,Staphylococcus aureus [24],8 mm
same,zone of inhibition at 1.25 µg/mL,Penicillium italicum [25],4 mm
same,zone of inhibition at 2.5 µg/mL,Aspergillus fumigatus [26],11 mm
same,MIC,Bacillus subtilis [27],0.313 µg/mL
same,zone of inhibition at 2.5 µg/mL,Bacillus subtilis [28],10 mm
same,MIC,Measles morbillivirus,6.12 µg/mL
same,zone of inhibition at 1.25 µg/mL,Candida albicans [29],3 mm
same,zone of inhibition at 2.5 µg/mL,Candida albicans [30],7 mm
same,zone of inhibition at 5 µg/mL,Pseudomonas aeruginosa [31],0 mm
same,zone of inhibition at 1.25 µg/mL,Escherichia coli [32],0 mm
same,zone of inhibition at 2.5 µg/mL,[33],9 mm
same,MIC,Hepatitis C virus,1.09 µg/mL
